Activity calls are given as the source filed them. The rule behind the calls is not given here.
Columns and labels:
[1] = biological target: T1, NAD-dependent protein deacetylase sirtuin-3, mitochondrial (Homo sapiens) (UniProt Q9NTG7); experiment: Inhibition of human N-terminal GST-tagged SIRT3 (102 to 399 residues) expressed in Escherichia coli using Ac-Gln-Pro-Lys-Lys(but)-AMC (oxo-12) as substrate at 100 uM by fluorescence assay relative to control
T1 sequence (whole entry): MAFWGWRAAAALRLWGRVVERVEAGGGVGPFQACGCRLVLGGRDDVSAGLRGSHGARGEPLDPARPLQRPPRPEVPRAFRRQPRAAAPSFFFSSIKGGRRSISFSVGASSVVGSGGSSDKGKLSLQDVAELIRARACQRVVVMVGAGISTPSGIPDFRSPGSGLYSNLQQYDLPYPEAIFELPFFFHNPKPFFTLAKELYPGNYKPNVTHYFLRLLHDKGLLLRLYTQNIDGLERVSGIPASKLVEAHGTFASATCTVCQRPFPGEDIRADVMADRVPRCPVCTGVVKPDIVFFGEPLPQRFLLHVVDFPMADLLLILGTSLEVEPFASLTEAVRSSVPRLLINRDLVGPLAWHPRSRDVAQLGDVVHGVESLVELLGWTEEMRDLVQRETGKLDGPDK

[2] = biological target: T2, NAD-dependent protein deacetylase sirtuin-1 (Homo sapiens) (UniProt Q96EB6); experiment: Inhibition of human N-terminal GST-tagged SIRT1 (193 to 741 residues) expressed in Escherichia coli preincubated without NAD+ for 30 mins using Ac-Gln-Pro-Lys-Lys(Ac)-AMC (oxo-10) as substrate at 1 to 100 uM measured after 90 mins by fluorescence assay; details: dose microM 1-100, time 30.0 min
T2 sequence (whole entry): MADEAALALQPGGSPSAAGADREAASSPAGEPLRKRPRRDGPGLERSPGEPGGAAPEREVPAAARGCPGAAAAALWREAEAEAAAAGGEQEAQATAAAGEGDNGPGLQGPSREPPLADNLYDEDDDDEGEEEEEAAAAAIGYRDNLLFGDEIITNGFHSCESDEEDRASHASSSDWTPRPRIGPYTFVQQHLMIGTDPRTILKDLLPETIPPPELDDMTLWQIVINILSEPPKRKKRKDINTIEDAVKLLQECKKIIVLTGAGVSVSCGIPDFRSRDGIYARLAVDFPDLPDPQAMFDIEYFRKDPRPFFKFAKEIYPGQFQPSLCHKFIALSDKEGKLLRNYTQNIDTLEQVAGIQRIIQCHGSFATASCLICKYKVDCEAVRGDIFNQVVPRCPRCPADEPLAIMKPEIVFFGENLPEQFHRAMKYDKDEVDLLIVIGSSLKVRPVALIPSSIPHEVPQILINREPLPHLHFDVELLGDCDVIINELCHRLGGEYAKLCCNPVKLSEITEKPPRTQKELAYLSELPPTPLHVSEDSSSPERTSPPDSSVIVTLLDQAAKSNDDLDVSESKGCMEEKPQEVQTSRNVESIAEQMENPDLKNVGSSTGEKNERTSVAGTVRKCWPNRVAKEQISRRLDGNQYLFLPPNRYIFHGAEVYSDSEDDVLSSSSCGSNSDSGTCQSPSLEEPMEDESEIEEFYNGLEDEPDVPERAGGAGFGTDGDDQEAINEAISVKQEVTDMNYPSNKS

[3] = biological target: T3, NAD-dependent protein deacetylase sirtuin-1 (Homo sapiens, UniProt Q96EB6); experiment: Inhibition of human recombinant N-terminal GST-tagged SIRT1 (193 to 741 residues) expressed in Escherichia coli using Ac-Gln-Pro-Lys-Lys(Ac)-AMC (oxo-10) as substrate by fluorescence assay
T3 sequence (Q96EB6 whole entry): T2 sequence (whole entry)

[4] = biological target: T4, NAD-dependent protein deacetylase sirtuin-2 (Homo sapiens, UniProt Q8IXJ6); experiment: Inhibition of human C-terminal His-tagged SIRT2 (50 to 356 residues) expressed in Escherichia coli using Ac-Gln-Pro-Lys-Lys(pro)-AMC (oxo-11) as substrate by fluorescence assay
T4 sequence (Q8IXJ6 whole entry): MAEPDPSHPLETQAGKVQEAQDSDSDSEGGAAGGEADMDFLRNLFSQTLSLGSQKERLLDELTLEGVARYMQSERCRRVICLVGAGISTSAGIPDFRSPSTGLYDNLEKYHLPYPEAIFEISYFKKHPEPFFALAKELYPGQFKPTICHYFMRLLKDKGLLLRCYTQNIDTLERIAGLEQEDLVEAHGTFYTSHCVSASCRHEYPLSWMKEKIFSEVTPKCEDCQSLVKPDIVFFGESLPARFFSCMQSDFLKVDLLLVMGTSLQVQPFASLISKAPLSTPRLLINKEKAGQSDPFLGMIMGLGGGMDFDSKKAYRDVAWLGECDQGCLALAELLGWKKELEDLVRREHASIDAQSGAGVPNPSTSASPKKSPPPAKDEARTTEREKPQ

[5] = biological target: T2, NAD-dependent protein deacetylase sirtuin-1 (Homo sapiens); experiment: Inhibition of human recombinant N-terminal GST-tagged SIRT1 (193 to 741 residues) deacetylation activity in presence of substrate and NAD+ at 15 uM after 15 to 60 mins by reversed-phase UPLC-MS analysis; details: time min 15-60
[6] = biological target: T5, NAD-dependent protein deacetylase sirtuin-2 (Homo sapiens) (UniProt Q8IXJ6); experiment: Inhibition of human recombinant C-terminal His-tagged SIRT2 (50 to 356 residues) deacetylation activity in presence of substrate and NAD+ incubated for 60 mins measured after 90 mins by fluorescence assay
T5 sequence (whole entry): T4 sequence (Q8IXJ6 whole entry)
Procedure, shortened: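 Recombinant SIRT2 (100 nM or 250 nM) incubated with fluorogenic thioacyl or oxo lysine-AMC substrates plus NAD+. Deacylation read by fluorescence. Two independent experiments in duplicate, standard deviation.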

[7] = biological target: T2, NAD-dependent protein deacetylase sirtuin-1 (Homo sapiens); experiment: Inhibition of human N-terminal GST-tagged SIRT1 (193 to 741 residues) expressed in Escherichia coli preincubated with NAD+ for 30 mins using Ac-Gln-Pro-Lys-Lys(Ac)-AMC (oxo-10) as substrate at 1 to 100 uM measured after 90 mins by fluorescence assay; details: dose microM 1-100, time 120.0 min
Procedure, shortened: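 Recombinant SIRT1 (100 nM) preincubated 30 min with compound, either with or without NAD+ (500 μM), before the fluorogenic deacetylation read-out. Single-dose %-inhibition. Two independent experiments in duplicate, standard deviation.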

[8] = Metabolic stability of compound in human serum assessed as half life incubated for >10 mins measured after 90 mins by HPLC analysis; assay type: ADME, cell-free
[9] = biological target: T2, NAD-dependent protein deacetylase sirtuin-1 (Homo sapiens); experiment: Inhibition of SIRT1 in HEK293 cells assessed as increase in p53 acetylation co-treated with TSA at 25 uM for 6 hrs by western blot analysis; assay type: cell-based
Procedure, shortened: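 HEK293 cells exposed 6 h to compound at 25 μM together with TSA (1 μM). Whole-cell lysates immunoblotted for Ac-p53 (K382) and total p53. Ratio Ac-p53/p53 normalized to DMSO control. Two independent experiments in duplicate, SEM.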

[10] = biological target: T2, NAD-dependent protein deacetylase sirtuin-1 (Homo sapiens); experiment: Inhibition of human recombinant N-terminal GST-tagged SIRT1 (193 to 741 residues) deacetylation activity in presence of substrate and NAD+ at 15 uM after 30 mins by reversed-phase UPLC-MS analysis relative to control
[11] = biological target: T2, NAD-dependent protein deacetylase sirtuin-1 (Homo sapiens); experiment: Inhibition of human recombinant N-terminal GST-tagged SIRT1 (193 to 741 residues) deacetylation activity in presence of substrate and NAD+ at 15 uM after 60 mins by reversed-phase UPLC-MS analysis relative to control

inhibition [1]	inhibition [2]	IC50 [3]	IC50 [4]	inhibition [5]	inhibition [6]	inhibition [7]	half-life [8]	inhibition [9]	inhibition [10]	inhibition [11]	Structure (SMILES)
19%	inactive	0.51 µM	2.2 µM	Active	inactive	inactive	7 h				CCC(=S)NCCCC[C@H](NC(=O)OCc1ccccc1)C(=O)N[C@@H](Cc1c[nH]c2ccccc12)C(=O)NC(C)C
					inactive	Active	> 7 h	Active	3%	7%	CC(=S)NCCCC[C@H](NC(=O)OCc1ccccc1)C(=O)N[C@@H](Cc1c[nH]c2ccccc12)C(=O)NC(C)C

From ChEMBL document CHEMBL4725432, “Dethioacylation by Sirtuins 1-3: Considerations for Drug Design Using Mechanism-Based Sirtuin Inhibition” (ACS Med Chem Lett, 2020)
